According to ChEMBL document CHEMBL2413013, “Triplex-forming ability of oligonucleotides containing 1-aryl-1,2,3-triazole nucleobases linked via a two atom-length spacer” (Bioorg Med Chem, 2013):

Experiments:
[1] = Binding affinity to hairpin double stranded DNA AT base pair in sodium cacodylate buffer at pH 6.8 assessed as triplex-forming ability measuring melting temperature after by UV melting experiment
In short: (§1)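 TFO and hairpin dsDNA target, each strand at 1.89 μM final, in 10 mM sodium cacodylate (pH 6.8) with 100 mM KCl and 50 mM MgCl₂. Annealed in boiling water, then cooled slowly to 5 °C. Melting was followed at 260 nm from 5 to 90 °C at 0.5 °C/min. Tm was taken by the two-point average method, mean of three independent runs.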

[2] = Binding affinity to hairpin double stranded DNA GC base pair in sodium cacodylate buffer at pH 6.8 assessed as triplex-forming ability measuring melting temperature after by UV melting experiment; in short: as §1
[3] = Binding affinity to hairpin double stranded DNA CG base pair in sodium cacodylate buffer at pH 6.8 assessed as triplex-forming ability measuring melting temperature after by UV melting experiment; in short: as §1
[4] = Binding affinity to hairpin double stranded DNA TA base pair in sodium cacodylate buffer at pH 6.8 assessed as triplex-forming ability measuring melting temperature after by UV melting experiment; in short: as §1

| SMILES | Tm [1] [°C] | Tm [2] [°C] | Tm [3] [°C] | Tm [4] [°C] |
| --- | --- | --- | --- | --- |
| Cc1cn([C@H]2C[C@H](O[PH](OCCC#N)(OC[C@H]3O[C@@H](n4cc(C)c(=O)[nH]c4=O)C[C@@H]3O[PH](OCCC#N)(OC[C@H]3O[C@@H](n4cc(C)c(=O)[nH]c4=O)C[C@@H]3O[PH](OCCC#N)(OC[C@H]3O[C@@H](n4cc(C)c(=O)[nH]c4=O)C[C@@H]3O[PH](OCCC#N)(OC[C@H]3O[C@@H](n4cc(C)c(=O)[nH]c4=O)C[C@@H]3O[PH](OCCC#N)(OC(C)[C@H]3O[C@@H](n4ccc(N)nc4=O)C[C@@H]3O[PH](OCCC#N)(OC[C@H]3O[C@@H](n4cc(C)c(=O)[nH]c4=O)C[C@@H]3O[PH](OCCC#N)(OC[C@H]3O[C@@H](CCc4cn(-c5cc(NC(N)=O)cc(NC(N)=O)c5)nn4)C[C@@H]3OP(=O)(O)OC[C@H]3O[C@@H](n4cc(C)c(=O)[nH]c4=O)C[C@@H]3O[PH](OCCC#N)(OC(C)[C@H]3O[C@@H](n4ccc(N)nc4=O)C[C@@H]3O[PH](OCCC#N)(OC[C@H]3O[C@@H](n4cc(C)c(=O)[nH]c4=O)C[C@@H]3O[PH](OCCC#N)(OC(C)[C@H]3O[C@@H](n4ccc(N)nc4=O)C[C@@H]3O[PH](OCCC#N)(OC[C@H]3O[C@@H](n4cc(C)c(=O)[nH]c4=O)C[C@@H]3O[PH](OCCC#N)(OC(C)[C@H]3O[C@@H](n4ccc(N)nc4=O)C[C@@H]3O[PH](OCCC#N)(OC[C@H]3O[C@@H](n4cc(C)c(=O)[nH]c4=O)C[C@@H]3O)N(C(C)C)C(C)C)N(C(C)C)C(C)C)N(C(C)C)C(C)C)N(C(C)C)C(C)C)N(C(C)C)C(C)C)N(C(C)C)C(C)C)N(C(C)C)C(C)C)N(C(C)C)C(C)C)N(C(C)C)C(C)C)N(C(C)C)C(C)C)N(C(C)C)C(C)C)N(C(C)C)C(C)C)N(C(C)C)C(C)C)[C@@H](CO)O2)c(=O)[nH]c1=O (stereo not given in full) | 22 | 23 | 27 | 27 |
| Cc1cn([C@H]2C[C@H](O[PH](OCCC#N)(OC[C@H]3O[C@@H](n4cc(C)c(=O)[nH]c4=O)C[C@@H]3O[PH](OCCC#N)(OC[C@H]3O[C@@H](n4cc(C)c(=O)[nH]c4=O)C[C@@H]3O[PH](OCCC#N)(OC[C@H]3O[C@@H](n4cc(C)c(=O)[nH]c4=O)C[C@@H]3O[PH](OCCC#N)(OC[C@H]3O[C@@H](n4cc(C)c(=O)[nH]c4=O)C[C@@H]3O[PH](OCCC#N)(OC(C)[C@H]3O[C@@H](n4ccc(N)nc4=O)C[C@@H]3O[PH](OCCC#N)(OC[C@H]3O[C@@H](n4cc(C)c(=O)[nH]c4=O)C[C@@H]3O[PH](OCCC#N)(OC[C@H]3O[C@@H](OCc4cn(-c5cccc(O)c5)nn4)C[C@@H]3OP(=O)(O)OC[C@H]3O[C@@H](n4cc(C)c(=O)[nH]c4=O)C[C@@H]3O[PH](OCCC#N)(OC(C)[C@H]3O[C@@H](n4ccc(N)nc4=O)C[C@@H]3O[PH](OCCC#N)(OC[C@H]3O[C@@H](n4cc(C)c(=O)[nH]c4=O)C[C@@H]3O[PH](OCCC#N)(OC(C)[C@H]3O[C@@H](n4ccc(N)nc4=O)C[C@@H]3O[PH](OCCC#N)(OC[C@H]3O[C@@H](n4cc(C)c(=O)[nH]c4=O)C[C@@H]3O[PH](OCCC#N)(OC(C)[C@H]3O[C@@H](n4ccc(N)nc4=O)C[C@@H]3O[PH](OCCC#N)(OC[C@H]3O[C@@H](n4cc(C)c(=O)[nH]c4=O)C[C@@H]3O)N(C(C)C)C(C)C)N(C(C)C)C(C)C)N(C(C)C)C(C)C)N(C(C)C)C(C)C)N(C(C)C)C(C)C)N(C(C)C)C(C)C)N(C(C)C)C(C)C)N(C(C)C)C(C)C)N(C(C)C)C(C)C)N(C(C)C)C(C)C)N(C(C)C)C(C)C)N(C(C)C)C(C)C)N(C(C)C)C(C)C)[C@@H](CO)O2)c(=O)[nH]c1=O (stereo not given in full) | 20 | 21 | 24 | 21 |
| Cc1cn([C@H]2C[C@H](O[PH](OCCC#N)(OC[C@H]3O[C@@H](n4cc(C)c(=O)[nH]c4=O)C[C@@H]3O[PH](OCCC#N)(OC[C@H]3O[C@@H](n4cc(C)c(=O)[nH]c4=O)C[C@@H]3O[PH](OCCC#N)(OC[C@H]3O[C@@H](n4cc(C)c(=O)[nH]c4=O)C[C@@H]3O[PH](OCCC#N)(OC[C@H]3O[C@@H](n4cc(C)c(=O)[nH]c4=O)C[C@@H]3O[PH](OCCC#N)(OC(C)[C@H]3O[C@@H](n4ccc(N)nc4=O)C[C@@H]3O[PH](OCCC#N)(OC[C@H]3O[C@@H](n4cc(C)c(=O)[nH]c4=O)C[C@@H]3O[PH](OCCC#N)(OC[C@H]3O[C@@H](CCc4cn(-c5ccccc5)nn4)C[C@@H]3OP(=O)(O)OC[C@H]3O[C@@H](n4cc(C)c(=O)[nH]c4=O)C[C@@H]3O[PH](OCCC#N)(OC(C)[C@H]3O[C@@H](n4ccc(N)nc4=O)C[C@@H]3O[PH](OCCC#N)(OC[C@H]3O[C@@H](n4cc(C)c(=O)[nH]c4=O)C[C@@H]3O[PH](OCCC#N)(OC(C)[C@H]3O[C@@H](n4ccc(N)nc4=O)C[C@@H]3O[PH](OCCC#N)(OC[C@H]3O[C@@H](n4cc(C)c(=O)[nH]c4=O)C[C@@H]3O[PH](OCCC#N)(OC(C)[C@H]3O[C@@H](n4ccc(N)nc4=O)C[C@@H]3O[PH](OCCC#N)(OC[C@H]3O[C@@H](n4cc(C)c(=O)[nH]c4=O)C[C@@H]3O)N(C(C)C)C(C)C)N(C(C)C)C(C)C)N(C(C)C)C(C)C)N(C(C)C)C(C)C)N(C(C)C)C(C)C)N(C(C)C)C(C)C)N(C(C)C)C(C)C)N(C(C)C)C(C)C)N(C(C)C)C(C)C)N(C(C)C)C(C)C)N(C(C)C)C(C)C)N(C(C)C)C(C)C)N(C(C)C)C(C)C)[C@@H](CO)O2)c(=O)[nH]c1=O (stereo not given in full) | 21 | 20 | 24 | 22 |

The remaining lines, values ahead:

| Tm [1] [°C] | Tm [2] [°C] | Tm [3] [°C] | Tm [4] [°C] | SMILES |
| --- | --- | --- | --- | --- |
| 19 | 20 | 23 | 23 | Cc1cn([C@H]2C[C@H](O[PH](OCCC#N)(OC[C@H]3O[C@@H](n4cc(C)c(=O)[nH]c4=O)C[C@@H]3O[PH](OCCC#N)(OC[C@H]3O[C@@H](n4cc(C)c(=O)[nH]c4=O)C[C@@H]3O[PH](OCCC#N)(OC[C@H]3O[C@@H](n4cc(C)c(=O)[nH]c4=O)C[C@@H]3O[PH](OCCC#N)(OC[C@H]3O[C@@H](n4cc(C)c(=O)[nH]c4=O)C[C@@H]3O[PH](OCCC#N)(OC(C)[C@H]3O[C@@H](n4ccc(N)nc4=O)C[C@@H]3O[PH](OCCC#N)(OC[C@H]3O[C@@H](n4cc(C)c(=O)[nH]c4=O)C[C@@H]3O[PH](OCCC#N)(OC[C@H]3O[C@@H](CCc4cn(-c5cccc(CO)c5)nn4)C[C@@H]3OP(=O)(O)OC[C@H]3O[C@@H](n4cc(C)c(=O)[nH]c4=O)C[C@@H]3O[PH](OCCC#N)(OC(C)[C@H]3O[C@@H](n4ccc(N)nc4=O)C[C@@H]3O[PH](OCCC#N)(OC[C@H]3O[C@@H](n4cc(C)c(=O)[nH]c4=O)C[C@@H]3O[PH](OCCC#N)(OC(C)[C@H]3O[C@@H](n4ccc(N)nc4=O)C[C@@H]3O[PH](OCCC#N)(OC[C@H]3O[C@@H](n4cc(C)c(=O)[nH]c4=O)C[C@@H]3O[PH](OCCC#N)(OC(C)[C@H]3O[C@@H](n4ccc(N)nc4=O)C[C@@H]3O[PH](OCCC#N)(OC[C@H]3O[C@@H](n4cc(C)c(=O)[nH]c4=O)C[C@@H]3O)N(C(C)C)C(C)C)N(C(C)C)C(C)C)N(C(C)C)C(C)C)N(C(C)C)C(C)C)N(C(C)C)C(C)C)N(C(C)C)C(C)C)N(C(C)C)C(C)C)N(C(C)C)C(C)C)N(C(C)C)C(C)C)N(C(C)C)C(C)C)N(C(C)C)C(C)C)N(C(C)C)C(C)C)N(C(C)C)C(C)C)[C@@H](CO)O2)c(=O)[nH]c1=O (stereo not given in full) |
| 20 | 22 | 22 | 20 | CC1=CN([C@H]2C[C@H](O[PH](OCCC#N)(OC(C)[C@H]3O[C@@H](n4ccc(N)nc4=O)C[C@@H]3O[PH](OCCC#N)(OC[C@H]3O[C@@H](n4cc(C)c(=O)[nH]c4=O)C[C@@H]3O[PH](OCCC#N)(OC(C)[C@H]3O[C@@H](n4ccc(N)nc4=O)C[C@@H]3O[PH](OCCC#N)(OC[C@H]3O[C@@H](n4cc(C)c(=O)[nH]c4=O)C[C@@H]3O)N(C(C)C)C(C)C)N(C(C)C)C(C)C)N(C(C)C)C(C)C)N(C(C)C)C(C)C)[C@@H](CO[PH](OCCC#N)(O[C@H]3C[C@H](n4ccc(N)nc4=O)O[C@@H]3C(C)O[PH](OCCC#N)(O[C@H]3C[C@H](n4cc(C)c(=O)[nH]c4=O)O[C@@H]3COP(=O)(O)O[C@H]3C[C@H](OCc4cn(-c5ccccc5)nn4)O[C@@H]3CO[PH](OCCC#N)(O[C@H]3C[C@H](n4cc(C)c(=O)[nH]c4=O)O[C@@H]3CO[PH](OCCC#N)(O[C@H]3C[C@H](n4ccc(N)nc4=O)O[C@@H]3C(C)O[PH](OCCC#N)(O[C@H]3C[C@H](n4cc(C)c(=O)[nH]c4=O)O[C@@H]3CO[PH](OCCC#N)(O[C@H]3C[C@H](n4cc(C)c(=O)[nH]c4=O)O[C@@H]3CO[PH](OCCC#N)(O[C@H]3C[C@H](n4cc(C)c(=O)[nH]c4=O)O[C@@H]3CO[PH](OCCC#N)(O[C@H]3C[C@H](n4cc(C)c(=O)[nH]c4=O)O[C@@H]3CO[PH](OCCC#N)(O[C@H]3C[C@H](n4cc(C)c(=O)[nH]c4=O)O[C@@H]3CO)N(C(C)C)C(C)C)N(C(C)C)C(C)C)N(C(C)C)C(C)C)N(C(C)C)C(C)C)N(C(C)C)C(C)C)N(C(C)C)C(C)C)N(C(C)C)C(C)C)N(C(C)C)C(C)C)N(C(C)C)C(C)C)O2)[C@@H](O)NC1=O (stereo not given in full) |
